The text below walks through data of PMC9420810 (Nature microbiology, 2022).

The conditions of assay [1]: read-out: KD of haem binding; cited from earlier work.
For assay [2], the system named is S. meliloti bacteroids isolated from M. truncatula nodules. The assay is described as follows: 55Fe uptake by isolated bacteroids. It is filed as cell-based, Sinorhizobium meliloti. The settings on record: bacteroids from nodules of plants inoculated with wild type S. meliloti, NCR247 treated.
A further assay concerns Aβ (1-42)-haem complex. The assay is described as follows: Peroxidase assay. It is filed as biochemical, human. The conditions noted are these: equimolar addition of NCR247, TMB substrate, 370 nm and 652 nm. In outline: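 Haem complex, with or without equimolar peptide, is added to TMB substrate solution (TMB:peroxide 1:1) in 96-well plates. Reaction progress is followed in a plate reader by absorbance at 370 and 652 nm. Values are the mean of three independent replicates ± s.d.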

Assay [3] is described as follows: UV-Vis spectroscopy of haem binding to synthesized peptide. The settings on record: haem reduced by excess sodium dithionite, anaerobic chamber. A digest of the protocol: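 Hemin is dissolved in 0.1 M NaOH and used within 30 min. Its stock concentration is set by pyridine hemochrome absorbance at 557 nm (ε 34.7 mM⁻¹ cm⁻¹). Peptide and haem are mixed in water (pH 7.4) in 96-well plates. After shaking at 100 rpm for 15 s, spectra are recorded from 300 to 700 nm in 5 nm steps on a plate reader.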

The test system of assay [4] is S. meliloti. Put plainly: Growth curve in minimal medium. It is filed as cell-based, Sinorhizobium meliloti. The settings on record: 2 μM NCR247, OD 600 nm, 30° C. In outline: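 Strain RM1021 or its mutants are first grown in LBMC (LB with 2.5 mM CaCl₂ and 2.5 mM MgSO₄, 200 μg/ml streptomycin, 30°C). Overnight cultures are washed and subcultured 1:100 into minimal medium, either iron-free or with the stated iron, Mn or Zn supplement. Cultures shake continuously at 150 rpm and 30°C in a plate reader, with OD600 read every 60 min.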

In assay [5] the test system is S. meliloti. Put plainly: Radioactive 55Fe uptake assay. It is filed as cell-based, Sinorhizobium meliloti. In outline: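 Cells are grown in LB to OD600 0.2, pelleted and held 1 h in minimal medium with 5 μM FeSO₄. Then 2 μM peptide and 100 μM sodium ascorbate are added for 30 min. At time 0, 1 μM ⁵⁵FeCl₃ with ascorbate is added. Timed 1 ml samples are quenched in ice-cold buffer (0.1 M Tris, 1 mM ascorbate, 100 μM FeSO₄, pH 6.0) and vacuum-filtered on 0.45 μm filters. Filters are scintillation-counted, and counts are normalised to protein.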

For assay [6], the system named is Porphyromonas gingivalis 2561. Put plainly: Cell viability assay, P. gingivalis. Format: cell-based.
Assay [7] deals with iron uptake genes (hmuP) and rirA in S. meliloti. Put plainly: qRT-PCR of iron-related genes. It is filed as cell-based, Sinorhizobium meliloti. In outline:
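Cells are grown in LB to OD600 0.2, pelleted and resuspended for 1 h in minimal medium with or without FeSO₄, then exposed to peptide for 30 min. Transcript levels are measured by qRT-PCR and expressed as starting quantities normalised to the reference gene SMc00128.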

The subject of assay [8] is S. meliloti. The assay is described as follows: ICP-MS total iron content of cells. Format: cell-based, Sinorhizobium meliloti. The conditions noted are these: 2 μM NCR247, ICP-MS, normalized to protein. A digest of the protocol: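 Equal numbers of cells are pelleted for ICP-MS metal analysis. Protein is measured from the same number of cells, and metal content is normalised to protein.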

The subject of another assay is Cytochrome c. The assay is described as follows: UV-Vis test of haem sequestration from Cytochrome c. Format: binding. The conditions noted are these: excess NCR247 added to Cytochrome c, UV-Vis spectrum.

For “Aβ(1-42): human Aβ(1-42) amyloid peptide [reference compound]”, the Kd (in general, the free concentration of one partner at which half of the binding sites on the other are occupied at equilibrium, for simple one-to-one binding) in assay [1] was 0.14 µM.
Turning to RNGCIVDPRCPYQQCRRPLYCRRR [NCR247], the “uptake of Fe55 by bacteroids compared with untreated” value in assay [2] is listed as “increase uptake of Fe^55”. In addition, the “peroxidase activity of Aβ (1-42)-haem complex” value with Aβ (1-42)-haem complex is reported as “quenches its peroxidase activity”. Moreover, the “binding of Fe(II) ferrous haem” value in assay [3] was “binds”. Further, the “growth rate of S. meliloti” value in the assay with S. meliloti [4] is listed as “reduction in growth rate”. The “import of 55Fe” value in the assay with S. meliloti [5] (wild type S. meliloti, medium with sufficient iron (5 μM FeSO4), 2 μM NCR247, mean of three biological replicates) was “markedly increased”. Moreover, in the assay on S. meliloti [5] (Δirr S. meliloti, NCR247 treated), the “uptake of 55Fe in irr deletion mutant compared to wild type” value is listed as “diminished”. Besides, in assay [6], the “growth / viable cell number of Porphyromonas gingivalis” value is on record as “can prevent the growth”. Besides, the rirA transcription result in assay [7] (wild type S. meliloti, 2 μM NCR247 for 30 mins) was “reduced”. Moreover, in [7] (wild type S. meliloti, iron-replete medium, NCR247 treatment 30 mins), the “transcript levels of iron uptake genes” value is “increase in transcript levels of iron uptake genes”. In [7] (ΔbacA S. meliloti, 2 μM NCR247 for 30 mins), the “expression of hmuP in ΔbacA strain” value is “very little change in expression of hmuP”. Also, the “total iron content of the cells” value in the assay with S. meliloti [8] is recorded as “elevated total iron content”. The “sequestration of cytochrome haem” value with Cytochrome c was “cannot sequester cytochrome haem”.
On to serum albumin, for which the Kd in assay [1] was 40 µM.
